Assay results taken from paper PMC6916675 (Cancer Management and Research, 2019).
Entries after “also recorded” stand apart in the source; their conditions may differ.

What was measured:
mTORC2 (pAKT.S473) = assay: pAKT biomarker inhibition in stimulated blood monocytes; type: in vivo, human
Procedure, shortened: (§1)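 Blood sampled predose and up to 5 hrs postdose on cycle 1 days 1 and 15, plus around tumour biopsy (days 15–21). Markers: p4E-BP1 T37/T46 (mTORC1) and pAKT S473 (mTORC2). In Part B, CD14+ monocytes were stimulated with anti-IgD plus lipopolysaccharide (37°C, 15 min) and analysed by flow cytometry. Signal was expressed as molecules of equivalent fluorescein.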

[1] = system: advanced solid or hematologic malignancies; assay: Antitumor efficacy; type: in vivo, human
Procedure, shortened: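 Investigators assessed response by RECIST 1.1, RANO, updated IWCLL or PCWG2 criteria. Solid tumours were restaged by CT or MRI after cycles 2, 4, 6, 9 and 12, every 6 cycles thereafter, and at end of treatment. Patients meeting IWCLL criteria but with persistent lymphocytosis were classed non-IWCLL. Best overall response frequency was tabulated. BA/FE substudy: 12 solid-tumour patients (GBM excluded).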

[2] = Distribution of CC-115 to GBM tumor tissue; type: in vivo; details: human, GBM tumor tissue and plasma, oral, 10 mg BID
[3] = Urinary excretion of CC-115; type: in vivo, human; details: for Fe (fraction excreted unchanged in urine), mean (CV%) / Urine Ae24, mean (CV%): first dose
[4] = Plasma pharmacokinetics of CC-115; type: in vivo, human; details: for AUC(0-inf) / Vd/F / AUC / Cmax / Tmax: human, plasma, oral; for Cmax: Plasma Cmax, mean (CV%); for Tmax: Plasma Tmax, median (min, max)
[5] = Bioavailability/food effect; type: in vivo, human; details: single oral dose with high-fat meal vs fasted
mTORC1 (p4E-BP1.T37/T46) = assay: p4E-BP1 biomarker inhibition in stimulated blood monocytes; type: in vivo, human
Procedure, shortened: as §1

p4EBP1 = assay: Immunohistochemistry of paired tumor biopsies, p4EBP1; type: in vivo, human; details: before treatment vs after approximately 15 days of treatment
pAKT = assay: Immunohistochemistry of paired tumor biopsies, pAKT; type: in vivo, human; details: before treatment vs after approximately 15 days of treatment
[6] = Safety and tolerability in Phase I patients; type: in vivo, human
[7] = Part A, repeat once-daily administration
[8] = patient with endometrial cancer (complete response)
[9] = Part A, efficacy evaluable n=39
[10] = 8 mg, first dose, 8 mg QD, n = 6
[11] = 8 mg, multiple doses, 8 mg QD, n = 7
[12] = 10 mg, first dose, 10 mg BID, n = 6
[13] = 10 mg, multiple doses, 10 mg BID, n = 7
[14] = 15 mg, first dose, 15 mg BID, n = 6
[15] = 15 mg, multiple doses, 15 mg BID, n = 5
[16] = 16 mg, first dose, 16 mg QD, n = 6
[17] = 16 mg, multiple doses, 16 mg QD, n = 8
[18] = 25 mg, first dose, 25 mg QD, n = 7
[19] = 25 mg, multiple doses, 25 mg QD, n = 5
[20] = 40 mg, first dose, 40 mg QD, n = 6
[21] = 40 mg, multiple doses, 40 mg QD, n = 4

CCN1C(=O)CNc2ncc(-c3ccc(-c4nc[nH]n4)nc3C)nc21 [CC-115]
Median biomarker (pAKT) (mTORC2 (pAKT.S473); 10 mg BID cohort, after 3 hrs): 84% | Dose above which mTORC2 (pAKT) was inhibited in peripheral blood monocytes (mTORC2 (pAKT.S473); [7]): > 4 mg QD | Median decrease of pAKT (mTORC2 (pAKT.S473); Part B, 10 mg BID, day 15): 80% | Inhibition of pAKT (mTORC2 (pAKT.S473); [8]): 85% | Time for which pAKT inhibition was sustained (mTORC2 (pAKT.S473); postdose): at least 5 hrs | Stable disease, patients ([1]; BA/FE substudy): 4 patients | Partial response (unconfirmed), patients ([1]; BA/FE substudy, breast carcinoma (5 patients)): 2 patients | Stable disease, patients ([1]; BA/FE substudy, breast malignancies): 1 patients | Stable disease, patients ([1]; BA/FE substudy, ovarian malignancies): 2 patients | Stable disease, patients ([1]; BA/FE substudy, rectal malignancies): 1 patients | Disease control rate (DCR) [1, 9]: 51% | Overall response rate (ORR) [1, 9]: 5% | 6-month PFS ([1]; Part B, CLL/SLL): 86% | Best response of SD by IWCLL and non-IWCLL criteria ([1]; Part B, CLL/SLL, June 2017): 25% | PR by IWCLL criteria ([1]; Part B, CLL/SLL, June 2017): 25% | PR by non-IWCLL criteria (persistent lymphocytosis) ([1]; Part B, CLL/SLL, June 2017): 38% | Best response of SD ([1]; Part B, CRPC, 11 efficacy evaluable patients): 64% | 6-month PFS rate ([1]; Part B, ES): 0% | Best response of SD ([1]; Part B, ES n=9): 22% | Best response of nonprogression ([1]; Part B, GBM, 14 evaluable patients): 21% | Best response of SD ([1]; Part B, HNSCC n=17): 53% | Time in complete remission / tumor-free ([1]; one patient with endometrial cancer, 10 mg BID reduced to 8 mg BID): > 4 years | Kp [2]: 0.713 | Excreted in urine ([3]; Part A): Less than 1% | Fe (fraction excreted unchanged in urine), mean (CV%) ([3]; 8 mg QD, n = 6): 0.25 (66) % | Urine Ae24, mean (CV%) ([3]; 8 mg QD, n = 6): 19,748 (66) ng | Fe (fraction excreted unchanged in urine), mean (CV%) ([3]; 10 mg BID, n = 6): 0.53 (108) % | Urine Ae24, mean (CV%) ([3]; 10 mg BID, n = 6): 53,259 (108) ng | Fe (fraction excreted unchanged in urine), mean (CV%) ([3]; 15 mg BID, n = 6): 0.72 (53) % | Urine Ae24, mean (CV%) ([3]; 15 mg BID, n = 6): 107,283 (53) ng | Fe (fraction excreted unchanged in urine), mean (CV%) ([3]; 16 mg QD, n = 6): 0.33 (108) % | Urine Ae24, mean (CV%) ([3]; 16 mg QD, n = 6): 52,491 (108) ng | Fe (fraction excreted unchanged in urine), mean (CV%) ([3]; 25 mg QD, n = 7): 0.41 (79) % | Urine Ae24, mean (CV%) ([3]; 25 mg QD, n = 7): 103,312 (79) ng | Fe (fraction excreted unchanged in urine), mean (CV%) ([3]; 40 mg QD, n = 6): 0.34 (55) % | Urine Ae24, mean (CV%) ([3]; 40 mg QD, n = 6): 136,157 (55) ng | AUC(0-inf) ([4]; 8 mg): 237 ng·h/mL | Vd/F ([4]; 8 mg): 294 L | AUC ([4]; 8 mg, Plasma AUC12, mean (CV%), first dose, 8 mg QD, n = 6): 180 ng·h/mL | AUC ([4]; 8 mg, Plasma AUC24, mean (CV%), first dose, 8 mg QD, n = 6): 236 ng·h/mL | Cmax [4, 10]: 36.1 ng/mL | Cmax [4, 11]: 40.9 ng/mL | Tmax [4, 10]: 1.5 h | Tmax [4, 11]: 1.5 h | AUC(0-inf) ([4]; 10 mg): 605 ng·h/mL | Vd/F ([4]; 10 mg): 189 L | Cmax [4, 12]: 51.8 ng/mL | Cmax [4, 13]: 75.2 ng/mL | Tmax [4, 12]: 2.25 h | Tmax [4, 13]: 1.42 h | AUC(0-inf) ([4]; 15 mg): 1310 ng·h/mL | Vd/F ([4]; 15 mg): 173 L | Cmax [4, 14]: 134 ng/mL | Cmax [4, 15]: 162 ng/mL | Tmax [4, 14]: 1.04 h | Tmax [4, 15]: 1.52 h | AUC(0-inf) ([4]; 16 mg): 625 ng·h/mL | Vd/F ([4]; 16 mg): 264 L | Cmax [4, 16]: 88.7 ng/mL | Cmax [4, 17]: 118 ng/mL | Tmax [4, 16]: 2.95 h | Tmax [4, 17]: 1.65 h | AUC(0-inf) ([4]; 25 mg): 1910 ng·h/mL | Vd/F ([4]; 25 mg): 149 L | Cmax [4, 18]: 173 ng/mL | Cmax [4, 19]: 198 ng/mL | Tmax [4, 18]: 3 h | Tmax [4, 19]: 1.52 h | AUC(0-inf) ([4]; 40 mg): 2130 ng·h/mL | Vd/F ([4]; 40 mg): 201 L | Cmax [4, 20]: 167 ng/mL | Cmax [4, 21]: 244 ng/mL | Tmax [4, 20]: 2.25 h | Tmax [4, 21]: 3 h | Increase of Cmax and AUC∞ with dose ([4]; single and multiple doses ranging from 4 to 40 mg): linear, dose-proportional | Decrease in Cmax on co-administration of the tablet with food [5]: ~ 40% | Delay in Tmax on co-administration of the tablet with food [5]: 3.5 h | Total exposure (AUC∞) fed versus fasted [5]: similar; also recorded: comparable | Median biomarker (p4E-BP1) (mTORC1 (p4E-BP1.T37/T46); 10 mg BID cohort, after 3 hrs): 35% | Dose above which mTORC1 (p4E-BP1) was inhibited in peripheral blood monocytes (mTORC1 (p4E-BP1.T37/T46); [7]): > 4 mg QD | Median decrease of p4E-BP1 (mTORC1 (p4E-BP1.T37/T46); Part B, 10 mg BID, day 15): 34% | Inhibition of p4E-BP1 (mTORC1 (p4E-BP1.T37/T46); [8]): 51% | Time for which p4E-BP1 inhibition was sustained (mTORC1 (p4E-BP1.T37/T46); postdose): at least 5 hrs | Inhibition of p4EBP1 in paired tumor biopsies (p4EBP1): Moderate, not statistically significant, inhibition | Inhibition of pAKT in paired tumor biopsies (pAKT): Moderate, not statistically significant, inhibition | Drug-related AE: diarrhea ([6]; Part A): 25% | Drug-related AE: fatigue ([6]; Part A): 50% | Drug-related AE: hyperglycemia ([6]; Part A): 23% | Drug-related AE: nausea ([6]; Part A): 41% | Drug-related AE: vomiting ([6]; Part A): 41% | Grade 3 toxicities, patients ([6]; Part A): 41% | Grade 3 toxicity: fatigue ([6]; Part A): 7% | Grade 3 toxicity: hypertriglyceridemia ([6]; Part A): 5% | Grade 3 toxicity: hypophosphatemia ([6]; Part A): 7% | Grade 3 toxicity: maculopapular rash ([6]; Part A): 5% | Grade 3 toxicity: stomatitis ([6]; Part A): 5% | Patients requiring dose reduction from initially assigned dose levels ([6]; Part A): 39% | Patients requiring drug interruption ([6]; Part A): 93% | Patients who discontinued treatment due to AEs ([6]; Part A): 7% | Patients with ≥1 drug-related AE ([6]; Part A): 93% | Dose-limiting toxicities (increased transaminases and stomatitis) ([6]; Part A, 15 mg BID): 2 DLTs | Dose-limiting toxicity (thrombocytopenia), patients ([6]; Part A, 16 mg QD): 1 patient | Dose-limiting toxicity (stomatitis), patients ([6]; Part A, 25 mg QD): 1 patient | Dose-limiting toxicities (hyperglycemia, asthenia, and fatigue), patients ([6]; Part A, 40 mg QD): 2 of 6 patients | Maximum-tolerated dose (MTD) ([6]; Part A, once-daily schedule): 25 mg QD | Non-tolerated dose (NTD) ([6]; Part A, once-daily schedule): 40 mg QD | Maximum-tolerated dose (MTD) ([6]; Part A, twice-daily schedule): 10 mg BID | Non-tolerated dose (NTD) ([6]; Part A, twice-daily schedule): 15 mg BID | Patients requiring ≥1 dose reduction, range over cohorts ([6]; Part B overall): 40–93% | Patients with dose reductions ([6]; Part B, GBM): 93%
